We go through 2 compounds from ChEMBL document CHEMBL1153277 (Bioorg Med Chem Lett, 2009).

Some results are limits rather than exact numbers.

The species named for series [1] is Homo sapiens. Nature of the series: Selectivity for human alpha4beta2 nAChR over human alpha7 nAChR.
Series [2] concerns the target T1, Muscarinic acetylcholine receptor M1 (Homo sapiens, UniProt P11229).
T1 sequence (P11229 whole entry): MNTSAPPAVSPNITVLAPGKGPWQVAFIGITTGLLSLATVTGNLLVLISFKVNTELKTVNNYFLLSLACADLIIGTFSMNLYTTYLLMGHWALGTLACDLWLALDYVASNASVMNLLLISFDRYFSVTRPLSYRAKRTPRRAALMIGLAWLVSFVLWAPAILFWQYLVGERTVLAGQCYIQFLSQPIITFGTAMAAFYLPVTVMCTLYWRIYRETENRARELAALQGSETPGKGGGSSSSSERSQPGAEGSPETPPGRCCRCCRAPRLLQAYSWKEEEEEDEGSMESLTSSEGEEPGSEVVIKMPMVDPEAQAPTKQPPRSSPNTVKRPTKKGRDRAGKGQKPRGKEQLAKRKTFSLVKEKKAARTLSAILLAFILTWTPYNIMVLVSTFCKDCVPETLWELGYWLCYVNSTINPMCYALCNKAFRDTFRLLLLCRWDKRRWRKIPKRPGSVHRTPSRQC
As to the kind of experiment: Inhibition of human recombinant muscarinic M1 receptor.

For series [3], the target named is Neuronal acetylcholine receptor; alpha3/beta4 (Homo sapiens, UniProt P30926+P32297). Nature of the series: Antagonist activity at human alpha3beta4 nAChR expressed in HEK293 cells by calcium influx assay. In kind it is functional, cell-based.
Series [4] deals with T2, Muscarinic acetylcholine receptor M5 (Homo sapiens, UniProt P08912).
T2 sequence (P08912 whole entry): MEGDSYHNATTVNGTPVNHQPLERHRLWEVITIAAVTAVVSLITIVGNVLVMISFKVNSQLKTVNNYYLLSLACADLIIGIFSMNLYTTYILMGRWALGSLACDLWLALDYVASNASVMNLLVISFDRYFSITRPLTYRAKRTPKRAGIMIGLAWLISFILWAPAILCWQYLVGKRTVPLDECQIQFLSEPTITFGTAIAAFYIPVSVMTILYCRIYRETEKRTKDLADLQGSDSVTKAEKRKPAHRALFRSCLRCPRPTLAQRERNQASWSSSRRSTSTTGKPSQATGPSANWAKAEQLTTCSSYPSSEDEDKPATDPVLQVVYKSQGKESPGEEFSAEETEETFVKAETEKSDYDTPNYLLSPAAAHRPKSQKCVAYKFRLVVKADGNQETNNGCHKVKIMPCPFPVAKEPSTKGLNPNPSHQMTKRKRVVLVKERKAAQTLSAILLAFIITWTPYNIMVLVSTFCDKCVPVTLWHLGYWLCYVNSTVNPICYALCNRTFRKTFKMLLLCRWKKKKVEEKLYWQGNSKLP
As to the kind of experiment: Inhibition of human recombinant muscarinic M5 receptor.

Series [5] deals with T3, Muscarinic acetylcholine receptor M2 (Homo sapiens, UniProt P08172).
T3 sequence (P08172 whole entry): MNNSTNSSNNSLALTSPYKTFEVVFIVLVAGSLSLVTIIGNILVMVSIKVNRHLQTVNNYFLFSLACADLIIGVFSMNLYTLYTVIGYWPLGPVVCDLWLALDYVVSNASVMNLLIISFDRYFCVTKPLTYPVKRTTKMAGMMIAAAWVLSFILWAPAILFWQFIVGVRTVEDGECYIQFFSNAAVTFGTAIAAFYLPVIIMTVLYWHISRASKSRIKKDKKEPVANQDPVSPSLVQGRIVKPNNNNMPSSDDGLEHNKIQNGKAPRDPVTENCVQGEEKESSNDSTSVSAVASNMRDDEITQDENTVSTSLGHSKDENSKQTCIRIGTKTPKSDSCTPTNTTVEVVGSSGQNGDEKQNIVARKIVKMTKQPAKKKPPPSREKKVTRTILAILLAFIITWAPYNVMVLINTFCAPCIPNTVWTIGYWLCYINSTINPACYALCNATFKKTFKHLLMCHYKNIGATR
Nature of the series: Inhibition of human recombinant muscarinic M2 receptor.

For series [6], the species on record is Homo sapiens. Nature of the series: Selectivity for human alpha3beta4 nAChR over human alpha7 nAChR.
Series [7] addresses Muscarinic acetylcholine receptor M3 (Homo sapiens, UniProt P20309). Nature of the series: Inhibition of human recombinant muscarinic M3 receptor.
For series [8], the species on record is Homo sapiens. Nature of the series: Selectivity for human alpha-1-beta-1-gamma-delta nAChR over human alpha7 nAChR.
Series [9] concerns the target T4, 5-hydroxytryptamine receptor 3A (Homo sapiens, UniProt P46098).
T4 sequence (P46098 whole entry): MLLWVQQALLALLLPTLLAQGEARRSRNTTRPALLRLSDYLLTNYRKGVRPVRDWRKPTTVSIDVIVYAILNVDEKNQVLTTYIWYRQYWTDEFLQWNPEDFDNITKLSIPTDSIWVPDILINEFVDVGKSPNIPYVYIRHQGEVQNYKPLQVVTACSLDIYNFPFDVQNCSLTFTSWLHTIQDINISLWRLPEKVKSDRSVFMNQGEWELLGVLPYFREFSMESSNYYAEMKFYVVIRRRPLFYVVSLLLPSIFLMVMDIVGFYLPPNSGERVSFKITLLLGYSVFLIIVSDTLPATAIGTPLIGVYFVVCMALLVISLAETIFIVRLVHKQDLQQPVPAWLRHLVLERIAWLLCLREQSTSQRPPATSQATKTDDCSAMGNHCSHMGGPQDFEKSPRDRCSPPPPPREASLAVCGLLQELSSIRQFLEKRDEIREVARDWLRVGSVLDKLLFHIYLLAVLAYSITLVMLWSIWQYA
Nature of the series: Antagonist activity at human 5HT3 receptor by calcium influx assay. It counts as functional.

For series [10], the target named is Neuronal acetylcholine receptor; alpha4/beta2 (Homo sapiens, UniProt P17787+P43681). Nature of the series: Antagonist activity at human alpha4beta2 nAChR expressed in HEK293 cells by calcium influx assay. In kind it is functional, cell-based.
Series [11] is filed under the species Homo sapiens. Nature of the series: Selectivity for human 5HT3 receptor over human alpha7 nAChR.
The target of series [12] is T5, Muscarinic acetylcholine receptor M4 (Homo sapiens, UniProt P08173).
T5 sequence (P08173 whole entry): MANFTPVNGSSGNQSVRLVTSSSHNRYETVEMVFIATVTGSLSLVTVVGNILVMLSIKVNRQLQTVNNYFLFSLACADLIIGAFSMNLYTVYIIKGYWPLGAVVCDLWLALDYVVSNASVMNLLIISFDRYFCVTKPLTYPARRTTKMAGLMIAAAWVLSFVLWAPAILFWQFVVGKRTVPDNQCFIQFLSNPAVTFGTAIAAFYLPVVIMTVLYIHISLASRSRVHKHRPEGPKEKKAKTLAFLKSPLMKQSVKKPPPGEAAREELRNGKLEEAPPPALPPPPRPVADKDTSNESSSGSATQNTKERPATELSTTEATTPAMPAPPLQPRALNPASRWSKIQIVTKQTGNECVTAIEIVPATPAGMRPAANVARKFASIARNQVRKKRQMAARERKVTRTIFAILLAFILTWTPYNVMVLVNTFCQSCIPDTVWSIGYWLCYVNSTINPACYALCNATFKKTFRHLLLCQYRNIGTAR
As to the kind of experiment: Inhibition of human recombinant muscarinic M4 receptor.

For series [13], the target named is Acetylcholine receptor; alpha1/beta1/delta/gamma (Homo sapiens, UniProt P02708+P07510+P11230+Q07001). Nature of the series: Antagonist activity at human alpha-1-beta-1-gamma-delta nAChR expressed in human TE671 cells by calcium influx assay. It counts as functional, cell-based, TE-671.
The target in series [14] is Neuronal acetylcholine receptor subunit alpha-7 (Homo sapiens, UniProt P36544). As to the kind of experiment: Agonist activity at human recombinant alpha7 nAChR expressed in rat GH3 cells by calcium influx assay. In kind it is functional, cell-based. The procedure, abridged: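 GH3 cells recombinantly expressing human α7 nAChR; agonist activity. Each compound run in duplicate. EC50 taken from individual 8-point concentration-response curves and expressed as pEC50, with Emax given in %.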

Series [15] deals with Brain. Nature of the series: Drug level in DBA/2 mouse brain at 30 umol/kg, po after 4 hrs. In kind it is ADME, organism-based. Conditions: in vivo. In outline:
(§1)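 Mice (n = 6) dosed 30 µmol/kg po. Brain and plasma levels measured at 1 h and 4 h after dosing, reported as pmol/g.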

A short description of series [16]: Octanol-water partition coefficient, log P of the compound. It counts as physicochemical.
Series [17] in a line: Metabolic stability in mouse liver microsomes assessed as hepatic extraction ratio. The conditions noted are these: read-out: Activity. It counts as ADME, Microsome. In outline:
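Compound incubated with mouse or human liver microsomes. In vitro hepatic extraction ratio reported as % compound depleted at the end of the experiment; half-life also given.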

Series [18] has as its target Voltage-gated inwardly rectifying potassium channel KCNH2 (Homo sapiens, UniProt Q12809). As to the kind of experiment: Inhibition of human ERG by patch-clamp technique.
The test system of series [19] is Mus musculus. Nature of the series: Plasma concentration in DBA/2 mouse at 30 umol/kg, po after 1 hr. In kind it is ADME, organism-based. The conditions noted are these: in vivo. The procedure, abridged:
as §1

A short description of series [20]: Protein binding in rat plasma assessed as fraction unbound. It counts as ADME, cell-free. In outline:
(§2)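 Binding to human and rat plasma protein, reported as the free (unbound) fraction in %.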

The subject of another series is Heart. Nature of the series: Toxicity in langendorff isolated rabbit heart assessed as effect on QT interval prolongation up to 10 uM by whole heart assay. It counts as tissue-based, Oryctolagus cuniculus. In outline: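 Langendorff isolated rabbit heart, ex vivo whole-heart preparation. QT interval monitored at concentrations up to 10 µM.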
Series [21] concerns Brain. As to the kind of experiment: Drug level in DBA/2 mouse brain at 30 umol/kg, po after 1 hr. It counts as ADME, organism-based. Conditions: in vivo. In outline:
as §1

The nature of series [22]: Protein binding in human plasma assessed as fraction unbound. In kind it is ADME, cell-free. In outline:
as §2

Series [23] can be described thus: Inhibition of sodium channel at 30 uM by patch-clamp technique.
Series [24] concerns Mus musculus. Nature of the series: Plasma concentration in DBA/2 mouse at 30 umol/kg, po after 4 hrs. It counts as ADME, organism-based. Conditions: in vivo. In outline: as §1

Chain of Acetylcholine receptor; alpha1/beta1/delta/gamma (P02708 whole entry): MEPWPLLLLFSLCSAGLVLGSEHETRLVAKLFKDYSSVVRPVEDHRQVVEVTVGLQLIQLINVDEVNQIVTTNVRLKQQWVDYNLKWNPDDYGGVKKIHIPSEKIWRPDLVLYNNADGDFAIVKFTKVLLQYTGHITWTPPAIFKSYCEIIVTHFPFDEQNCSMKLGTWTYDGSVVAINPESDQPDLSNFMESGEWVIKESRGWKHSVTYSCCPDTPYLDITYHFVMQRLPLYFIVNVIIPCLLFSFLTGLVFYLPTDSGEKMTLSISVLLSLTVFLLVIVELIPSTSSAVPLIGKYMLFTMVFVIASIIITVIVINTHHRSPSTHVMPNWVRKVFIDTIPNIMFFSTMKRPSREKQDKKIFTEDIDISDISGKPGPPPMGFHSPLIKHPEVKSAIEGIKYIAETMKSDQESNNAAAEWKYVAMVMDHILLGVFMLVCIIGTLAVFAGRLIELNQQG
Chain of Acetylcholine receptor; alpha1/beta1/delta/gamma (P07510 whole entry): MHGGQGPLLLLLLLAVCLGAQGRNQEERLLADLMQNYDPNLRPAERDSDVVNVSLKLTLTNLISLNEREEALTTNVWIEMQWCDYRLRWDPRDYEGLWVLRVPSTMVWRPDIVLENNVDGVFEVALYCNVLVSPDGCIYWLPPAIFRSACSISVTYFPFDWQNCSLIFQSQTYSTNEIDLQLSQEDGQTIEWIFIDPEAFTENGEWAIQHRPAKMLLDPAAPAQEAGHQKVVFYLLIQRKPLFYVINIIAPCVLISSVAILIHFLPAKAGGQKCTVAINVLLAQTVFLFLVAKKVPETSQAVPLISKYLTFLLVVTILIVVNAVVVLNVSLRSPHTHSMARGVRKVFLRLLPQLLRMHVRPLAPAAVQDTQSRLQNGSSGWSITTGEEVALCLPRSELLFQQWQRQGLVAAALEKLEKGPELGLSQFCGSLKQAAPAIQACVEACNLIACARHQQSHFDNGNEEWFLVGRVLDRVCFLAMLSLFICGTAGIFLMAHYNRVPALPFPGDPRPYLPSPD
Chain of Acetylcholine receptor; alpha1/beta1/delta/gamma (P11230 whole entry): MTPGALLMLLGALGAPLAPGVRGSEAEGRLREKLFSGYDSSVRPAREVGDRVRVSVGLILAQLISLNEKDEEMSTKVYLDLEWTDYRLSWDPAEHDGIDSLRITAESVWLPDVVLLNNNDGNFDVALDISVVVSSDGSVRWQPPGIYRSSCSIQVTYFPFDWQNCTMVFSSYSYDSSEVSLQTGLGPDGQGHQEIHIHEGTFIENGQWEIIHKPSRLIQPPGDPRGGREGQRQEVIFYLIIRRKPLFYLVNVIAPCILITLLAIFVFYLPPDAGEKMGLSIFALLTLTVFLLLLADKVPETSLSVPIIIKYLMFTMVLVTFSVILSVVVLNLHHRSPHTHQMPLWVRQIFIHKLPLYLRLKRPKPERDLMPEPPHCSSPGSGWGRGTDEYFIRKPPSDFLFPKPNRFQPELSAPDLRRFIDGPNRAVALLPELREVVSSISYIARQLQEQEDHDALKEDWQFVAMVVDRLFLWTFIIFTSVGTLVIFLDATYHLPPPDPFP
Chain of Acetylcholine receptor; alpha1/beta1/delta/gamma (Q07001 whole entry): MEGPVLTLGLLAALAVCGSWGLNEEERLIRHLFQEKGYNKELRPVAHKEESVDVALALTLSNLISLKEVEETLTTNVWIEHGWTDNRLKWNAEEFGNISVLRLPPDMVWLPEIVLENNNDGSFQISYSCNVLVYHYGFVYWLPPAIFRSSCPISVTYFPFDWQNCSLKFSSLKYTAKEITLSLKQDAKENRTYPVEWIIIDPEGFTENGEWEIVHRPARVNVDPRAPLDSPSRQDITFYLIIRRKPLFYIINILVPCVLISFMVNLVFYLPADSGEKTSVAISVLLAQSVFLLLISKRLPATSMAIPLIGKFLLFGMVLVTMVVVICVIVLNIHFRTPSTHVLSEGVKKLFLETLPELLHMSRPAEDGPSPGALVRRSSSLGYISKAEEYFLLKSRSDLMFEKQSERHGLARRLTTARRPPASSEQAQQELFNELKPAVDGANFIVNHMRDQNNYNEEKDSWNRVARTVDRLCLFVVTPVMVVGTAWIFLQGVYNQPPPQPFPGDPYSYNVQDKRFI
Chain of Neuronal acetylcholine receptor subunit alpha-7 (P36544 whole entry): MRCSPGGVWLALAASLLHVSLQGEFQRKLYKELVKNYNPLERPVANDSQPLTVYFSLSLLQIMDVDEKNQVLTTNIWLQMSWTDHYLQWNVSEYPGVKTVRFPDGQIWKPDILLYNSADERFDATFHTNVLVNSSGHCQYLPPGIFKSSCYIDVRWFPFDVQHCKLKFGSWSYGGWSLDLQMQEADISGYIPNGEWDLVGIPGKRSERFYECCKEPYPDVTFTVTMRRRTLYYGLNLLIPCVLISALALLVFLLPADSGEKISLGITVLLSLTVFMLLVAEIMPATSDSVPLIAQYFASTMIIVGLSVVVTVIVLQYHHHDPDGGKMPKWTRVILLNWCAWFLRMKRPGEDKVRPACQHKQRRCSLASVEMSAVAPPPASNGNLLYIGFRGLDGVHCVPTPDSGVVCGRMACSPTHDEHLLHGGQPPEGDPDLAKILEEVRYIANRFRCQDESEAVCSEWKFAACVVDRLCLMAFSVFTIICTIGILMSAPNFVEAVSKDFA
Chain of Neuronal acetylcholine receptor; alpha4/beta2 (P17787 whole entry): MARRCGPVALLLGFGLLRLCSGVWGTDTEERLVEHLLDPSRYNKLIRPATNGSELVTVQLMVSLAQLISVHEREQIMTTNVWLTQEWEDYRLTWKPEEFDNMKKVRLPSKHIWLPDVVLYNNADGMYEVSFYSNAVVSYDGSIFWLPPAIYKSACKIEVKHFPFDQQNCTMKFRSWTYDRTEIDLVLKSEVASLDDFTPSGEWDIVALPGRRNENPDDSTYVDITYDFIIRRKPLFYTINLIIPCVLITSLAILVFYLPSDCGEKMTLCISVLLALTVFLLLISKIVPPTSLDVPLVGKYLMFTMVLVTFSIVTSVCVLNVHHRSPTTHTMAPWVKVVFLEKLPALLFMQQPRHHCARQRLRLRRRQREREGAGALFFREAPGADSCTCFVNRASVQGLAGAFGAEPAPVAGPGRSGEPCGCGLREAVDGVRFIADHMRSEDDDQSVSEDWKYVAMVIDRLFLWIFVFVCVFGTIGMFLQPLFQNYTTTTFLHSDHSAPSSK
Chain of Neuronal acetylcholine receptor; alpha4/beta2 (P43681 whole entry): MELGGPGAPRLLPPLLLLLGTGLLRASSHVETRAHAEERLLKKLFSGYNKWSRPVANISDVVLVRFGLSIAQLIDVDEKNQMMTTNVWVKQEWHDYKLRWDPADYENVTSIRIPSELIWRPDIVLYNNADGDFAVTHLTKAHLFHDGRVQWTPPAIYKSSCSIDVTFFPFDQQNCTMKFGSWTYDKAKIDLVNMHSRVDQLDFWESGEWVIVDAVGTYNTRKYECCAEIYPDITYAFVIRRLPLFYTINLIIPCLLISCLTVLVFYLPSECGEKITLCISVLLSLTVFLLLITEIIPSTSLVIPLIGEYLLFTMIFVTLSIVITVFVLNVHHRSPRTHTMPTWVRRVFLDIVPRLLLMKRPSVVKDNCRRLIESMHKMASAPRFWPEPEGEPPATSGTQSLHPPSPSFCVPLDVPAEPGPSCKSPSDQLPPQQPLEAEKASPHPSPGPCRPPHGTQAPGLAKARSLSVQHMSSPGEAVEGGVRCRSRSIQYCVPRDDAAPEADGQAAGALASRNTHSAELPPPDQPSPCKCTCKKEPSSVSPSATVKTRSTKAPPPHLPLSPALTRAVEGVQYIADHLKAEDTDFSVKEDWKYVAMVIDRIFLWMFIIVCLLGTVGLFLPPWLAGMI
Chain of Neuronal acetylcholine receptor; alpha3/beta4 (P30926 whole entry): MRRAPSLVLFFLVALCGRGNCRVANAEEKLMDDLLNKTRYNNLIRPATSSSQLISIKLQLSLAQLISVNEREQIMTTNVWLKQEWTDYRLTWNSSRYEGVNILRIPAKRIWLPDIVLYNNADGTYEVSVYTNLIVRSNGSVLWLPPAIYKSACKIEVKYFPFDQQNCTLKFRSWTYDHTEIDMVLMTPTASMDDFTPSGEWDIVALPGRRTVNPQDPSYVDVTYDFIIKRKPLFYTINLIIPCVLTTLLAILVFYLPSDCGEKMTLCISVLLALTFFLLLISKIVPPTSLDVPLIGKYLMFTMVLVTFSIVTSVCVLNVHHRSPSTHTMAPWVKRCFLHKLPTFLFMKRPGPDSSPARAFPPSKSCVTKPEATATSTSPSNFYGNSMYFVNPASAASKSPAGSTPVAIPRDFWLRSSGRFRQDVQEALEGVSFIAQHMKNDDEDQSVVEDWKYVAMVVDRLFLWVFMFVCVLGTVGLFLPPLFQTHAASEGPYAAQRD
Chain of Neuronal acetylcholine receptor; alpha3/beta4 (P32297 whole entry): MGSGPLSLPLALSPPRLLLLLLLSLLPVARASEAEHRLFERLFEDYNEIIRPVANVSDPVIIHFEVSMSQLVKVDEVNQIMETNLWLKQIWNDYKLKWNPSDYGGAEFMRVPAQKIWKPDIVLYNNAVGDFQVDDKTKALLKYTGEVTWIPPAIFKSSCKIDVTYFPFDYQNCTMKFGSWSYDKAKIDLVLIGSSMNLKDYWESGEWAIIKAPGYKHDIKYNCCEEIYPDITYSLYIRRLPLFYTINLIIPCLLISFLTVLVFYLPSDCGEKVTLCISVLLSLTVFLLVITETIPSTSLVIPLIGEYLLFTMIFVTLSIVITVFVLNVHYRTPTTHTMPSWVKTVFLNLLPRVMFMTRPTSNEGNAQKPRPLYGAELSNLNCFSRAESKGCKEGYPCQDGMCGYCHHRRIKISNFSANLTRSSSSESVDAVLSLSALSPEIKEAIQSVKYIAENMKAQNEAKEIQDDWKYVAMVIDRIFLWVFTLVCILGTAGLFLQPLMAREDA

With `C[C@H](OC(=O)N[C@@H]1CN2CCC1CC2)c1ccccc1F`, the Ratio in the series filed under Homo sapiens [1] came out at 251; in the series filed under Homo sapiens [6], 200; in the series listed under Homo sapiens [8] it was 1260; in the series listed under Homo sapiens [11] it was 200. Also, the IC50 was > 10 µM in [2]; 20 µM in series [3]; > 10 µM in series [4]; > 10 µM in series [5]; > 10 µM in series [7]; 20 µM in [9]. The results for the IC50 in series [10], in series [12] and in series [13] were 25.1 µM, > 10 µM and 126 µM, respectively.
In the case of `CN1C(=O)[C@@H](CN2CCCCC2)C[C@H]1C#Cc1ccccc1` (relative stereo), the Ratio in the series filed under Homo sapiens [1] stood at 820; in the series filed under Homo sapiens [6], 126; in the series filed under Homo sapiens [8], 1300; in the series filed under Homo sapiens [11], 26400. The EC50 in series [14] is 0.01 µM. Besides, in series [14], the Emax is 104%. For the same compound, the results for the Drug uptake with Brain [15] and with Brain [21] were 64 pmol/g and 239 pmol/g, respectively. For the same compound, the IC50 in [3] was 1.26 µM; in series [18], 6.85 µM; in series [9] it was 251 µM; in [10], 7.94 µM; in series [13], 12.6 µM. The compound further showed a logP in series [16] of 3.7. For the same compound, in [17], the hepatic extraction ratio is 0.9. The Cp in the series on Mus musculus [19] worked out at 18 pmol/g; in the series on Mus musculus [24], 4 pmol/g. Also, the figures for the fraction unbound in series [20] and in [22] were 0.31 and 0.17, respectively. Besides, in the series on Heart, the Activity entry was “Non-toxic”. In addition, in series [23], the inhibition is 33%.
